# High-throughput results deposited in PubChem by several laboratories.
# The list is not random: actives were taken first. Their share in the collection is about 3.8%.
# rCAG RNA binder – binders of r(CAG) RNA repeats, primary screen, biochemical, fluorescence; r(CAG) RNA repeat, TO-PRO-1 dye displacement fluorescence; inhibition, % at 3 µM; 370,000 tested, 1.3% active; AID 651821, 2012;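 active means inhibition above the plate cutoff, the mean of all test compounds on that plate plus 3 SD, cut at about 35% in these data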;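 further: 0% = DMSO alone and 100% = 100 µM mitoxantrone as full dye displacement; higher means more dye released from RNA so lower well fluorescence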
# MPTP inh – mitochondrial permeability transition pore inhibitors, primary screen, biochemical, isolated mouse mitochondria, absorbance. AID 602449, 2012. Ca2+ swelling absorbance, 30 min. 360,000 tested, 1.4% active. inhibition, % at 10 µM;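 active means inhibition of 50% or more, scaled per plate between neutral and stimulator controls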;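 further: 0% = DMSO wells given calcium and 100% = 1 mM EGTA wells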
# B2AR ag – beta2AR agonists driving receptor internalization, primary screen, cell-based, FAP fluorogen, flow cytometry; Beta-2 adrenergic receptor (Homo sapiens), P07550; Am2.2-beta2AR cells; response, % (concentration not given with the values); 340,000 tested, 0.43% active; AID 504454, 2011;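 active means response above a set limit, near 3 SD of response in nonfluorescent compounds, cut at about 42% in these data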
# Target sequence (P07550 whole entry, looked up): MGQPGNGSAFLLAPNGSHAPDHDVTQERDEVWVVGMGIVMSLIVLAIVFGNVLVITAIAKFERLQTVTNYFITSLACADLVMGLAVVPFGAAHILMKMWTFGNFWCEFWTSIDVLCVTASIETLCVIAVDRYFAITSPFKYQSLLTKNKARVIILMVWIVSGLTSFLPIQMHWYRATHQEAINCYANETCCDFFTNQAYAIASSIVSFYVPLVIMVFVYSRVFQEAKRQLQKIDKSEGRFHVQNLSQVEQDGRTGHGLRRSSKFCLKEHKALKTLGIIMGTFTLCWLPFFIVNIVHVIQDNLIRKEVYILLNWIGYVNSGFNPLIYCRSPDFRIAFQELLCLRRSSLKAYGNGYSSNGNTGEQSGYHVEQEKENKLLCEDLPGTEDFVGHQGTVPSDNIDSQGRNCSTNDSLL
# V-ATPase pH – regulators of yeast V-ATPase proton pumping, primary screen, pHLuorin cytosolic pH fluorescence; S. cerevisiae; 350,000 tested, 0.37% active; response, % at 10 µM; in the data active means response mostly above about 7.3%, no sharp cut-off; inactive means mostly below about 5.4%; further: actives read high
# Exocytosis inh – LAMP-1 surface exposure blockers, TALL-104 cells – cell-based, flow cytometry, MLPCN library, primary screen; TALL-104 LAMP-1 surface exposure; cells stimulated with thapsigargin and PMA; inhibition, % at 10 µM; 360,000 tested, 0.66% active;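 active means inhibition above about 55%, limit read from the data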
# T cell modulator – modulators of CD8 T cell-vesicle binding, primary screen, mouse 2C CD8+ T cells, flow cytometry | 2C CD8+ T cell-vesicle binding; stronger effect = lower value | response (vesicle binding), % at 7 µM | 330,000 tested, 0.068% active;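 active means response, share of CD8 T cells binding vesicles, and their 90th percentile fluorescence all below set limits, cut at about 80% in these data, passing the limit was not always enough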;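 further: values below 100% mean blocked vesicle binding to the CD8+ T cells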
#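 Test system: purified 2C TCR transgenic mouse naive CD8+ T cells. Probe or stimulus: QL9-peptide-loaded Drosophila micro-vesicles bearing Ld, ICAM-1 and B7-1. Incubation: binding step 1.5 h, 37 °C, antibody labelling 20 min, ice. Measured by: flow cytometry of vesicle-bound cells.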
# rCAG binder conf – small molecules binding CAG repeat RNA – biochemical, fluorescence, confirmation; shares compounds with rCAG RNA binder; r(CAG) RNA repeat, TO-PRO-1 dye displacement fluorescence; inhibition, % at 3 µM; 4,300 tested, 70% active; AID 652065, 2013;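 active means inhibition above a per-plate cutoff, the mean inhibition of sample wells plus 3 SD, cut at about 35% in these data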;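 further: loss of TO-PRO-1 fluorescence as compound displaces dye from 1x1 AA loop RNA; 0% = DMSO only wells and 100% = 100 µM mitoxantrone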
# dCAG dye counter – displacement of TO-PRO-1 from CAG DNA duplex, counter-screen for rCAG RNA repeat binder project, biochemical, fluorescence, TO-PRO-1 dye, d(CAG) DNA oligo. shares compounds with rCAG RNA binder. d(CAG) DNA oligo TO-PRO-1 dye displacement. inhibition, % at 3 µM. 4,300 tested, 94% active;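 active means inhibition above its plate's cutoff, the mean test-well inhibition plus 3 SD, cut at about 4.8% in these data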;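 further: 0% = DNA dye mix with DMSO and 100% = 100 µM mitoxantrone; hits displace the dye from DNA and so lower well fluorescence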
# DNA CAG DR – inhibitors of DNA CAG/GTC TO-PRO-1 complex, dose response, counter-screen for rCAG RNA repeat binder project, biochemical, fluorescence, TO-PRO-1 dye | shares compounds with rCAG RNA binder | DNA CAG/GTC duplex TO-PRO-1 dye displacement fluorescence | IC50, µM | 250 tested, 20% active | AID 686960, 2013; in the data active means IC50 below about 10 µM
# The depositor's hits bear a star; i = inactive; nt = no result given.
SMILES,rCAG RNA binder,MPTP inh,B2AR ag,V-ATPase pH,Exocytosis inh,T cell modulator,rCAG binder conf,dCAG dye counter,others
S=c1[nH]nc(-c2cc(-c3ccccc3)n[nH]2)n1/N=C/c1cccs1,35.5*,5.5,-1.0,3.3,8.9,720.7,39.2*,10.3*,
O=C(Nc1cc(S(=O)(=O)N2CCCCC2)ccc1N1CCOCC1)c1ccc(C(F)(F)F)cc1,3.7,-0.9,-0.8,-4.0,-0.2,324.2,nt,nt,
N#CC1=C(S)N(c2ccccc2)C(c2ccc(-c3cc(Cl)ccc3Cl)o2)NC1=O (stereo not drawn),58.7*,1.5,9.4,2.4,6.0,260.9,54.8*,18.4*,DNA CAG DR=5.5*
Cc1cc(C(=O)COC(=O)CCc2nc3ccccc3c(=O)[nH]2)c(C)n1CC1CCCO1 (stereo not drawn),nt,nt,nt,nt,nt,538.5,nt,nt,
CC(C)(C)C(=O)c1c(N)[nH]c(C(=O)c2ccccc2)c1-c1ccc([N+](=O)[O-])cc1,5.0,nt,nt,nt,nt,nt,nt,nt,
Cc1ccc(NC(=O)CN2CCOCC2)cc1,5.1,-1.5,2.5,-0.7,10.3,0.0,nt,nt,
CCn1c(SCC(=O)Nc2ccccc2-c2ccccc2)nnc1-c1ccc(Cl)cc1,2.3,nt,nt,nt,nt,nt,nt,nt,
N#Cc1sc(NCc2cccc(Cl)c2)nc1Cl,0.0,10.1,4.0,0.6,3.4,313.2,nt,nt,
O=C(O)c1cccc(NC(=O)c2cn(-c3ccccc3)nc2-c2ccc(F)cc2)c1,38.4*,0.5,0.8,-2.1,4.6,191.1,24.7,5.5*,
CCCCc1c(-c2ccccc2OC)ncn1Cc1ccc(C)cc1,-1.7,nt,nt,nt,nt,nt,nt,nt,
CCCC(C(=O)O)N1C(=O)/C(=C2\C(=O)N(C)c3ccccc32)SC1=S (stereo not drawn),55.8*,-10.6,1.2,0.1,-2.0,344.2,62.6*,26.0*,
CC(C)(C)c1ccc(CC(=O)N2CCC2(C)C(=O)NS(=O)(=O)c2cccc(OC(F)F)c2)cc1 (stereo not drawn),52.0*,-0.9,nt,nt,18.8,nt,40.9*,9.7*,
Cc1cc(C)c(CN2CCN(C(=O)Cn3cc(C)c(=O)[nH]c3=O)CC2)c(C)c1,3.3,nt,nt,nt,nt,nt,nt,nt,
CN(C)C(=O)c1ccc(NC(=O)c2cccc(S(=O)(=O)N3CCCc4ccccc43)c2)cc1,5.5,-0.5,6.6,-1.5,-1.5,224.2,nt,nt,
C[C@@H]1C[C@H]2[C@@H](Cc3ccccc3)C(=O)N3[C@H](c4ccccc4)[C@H](C)C[C@H]3[C@@H](Cc3ccccc3)C(=O)N2[C@@H]1c1ccccc1,5.9,nt,nt,nt,nt,nt,nt,nt,
COc1ccc(N2CCN(CCCNC(=O)Cc3ccc(C(F)(F)F)cc3)CC2)cc1,0.9,nt,nt,nt,nt,nt,nt,nt,
COc1ccccc1NC(=O)c1cc2ccc(O)cc2o/c1=N\O,45.9*,1.1,28.9,-1.0,-3.8,372.5,27.3,7.5*,
O=C(O)c1cccc(N2C(=O)C3C4C=CC(C4=C(c4ccccc4)c4ccccc4)C3C2=O)c1 (stereo not drawn),34.7*,-0.3,-1.6,0.2,-1.5,390.7,46.8*,11.5*,
O=C(CCN1C(=O)/C(=C\C=C\c2ccccc2)SC1=S)Nc1ccccc1C(=O)O,41.7*,0.8,8.0,1.5,-1.7,348.7,87.7*,57.0*,
CC(=O)c1ccc(NCCCN2CCC(C(O)(c3ccccc3)c3ccccc3)CC2)cc1,-0.1,nt,nt,nt,nt,nt,nt,nt,
COc1ccc(CCN(Cc2cccs2)S(=O)(=O)c2ccc(C(=O)O)cc2)cc1OC,36.5*,4.1,12.2,-2.1,-2.1,360.4,37.1*,5.5*,
COc1ccc([C@H](C#Cc2ccccc2)CC(=O)O)cc1OC1CCCC1,20.1,nt,nt,nt,nt,nt,nt,nt,
Cc1c(CCC(=O)O)c(=O)oc2cc(OCc3ccccc3Br)ccc12,56.3*,1.7,38.2,4.1,6.5,777.5,43.4*,8.8*,
COc1ccc(-n2c(SCc3ccc([N+](=O)[O-])cc3)nnc2-c2ccco2)cc1,1.4,nt,nt,nt,nt,nt,nt,nt,
C=CCOc1ccc(Br)cc1/C=C1\NC(=S)N(C(C)=O)C1=O,65.8*,1.7,-2.8,-5.1,0.5,171.3,48.7*,15.2*,
SMILES,rCAG RNA binder,MPTP inh,B2AR ag,V-ATPase pH,Exocytosis inh,T cell modulator,rCAG binder conf,dCAG dye counter,others
COc1ccc(OCC(=O)Nc2ccc(S(=O)(=O)N3CCOCC3)cc2)cc1,3.1,-2.1,0.1,-1.9,0.4,596.1,nt,nt,
C/C=C/COC(=O)c1[nH]c2c(c1C)C(=O)CC(c1ccco1)C2 (stereo not drawn),38.0*,1.0,26.6,0.2,-3.1,284.6,12.1,9.4*,
COC(=O)[C@]12C[C@H](CC(=O)NCc3ccc(OC)c(OC)c3)C(=O)N(Cc3ccc4c(c3)OCO4)C1=C[C@H](C(C)C)O[C@@H]2C1CC1,3.1,nt,nt,nt,nt,nt,nt,nt,
Cc1cccc(NC(=O)CN2C(=O)S/C(=C\c3ccc(O)c([N+](=O)[O-])c3)C2=O)c1,83.0*,2.0,9.7,1.2,-2.0,390.0,57.1*,20.3*,
CC(=O)N1CCc2c1cccc2S(=O)(=O)NC(CC(C)C)C(=O)Nc1ccc(Cl)c(Cl)c1 (stereo not drawn),5.0,nt,nt,nt,nt,nt,nt,nt,
COc1cc(/C=N/N=C2/NC(=O)C(CC(=O)O)S2)ccc1OCc1cccc(Cl)c1 (stereo not drawn),43.5*,-0.8,2.2,0.1,3.6,303.2,26.5,5.5*,
Cc1cccc2c(N=NC(=O)c3ccc(NS(=O)(=O)c4cccs4)cc3)c(O)[nH]c12,41.8*,0.3,-3.3,-3.8,-0.3,293.6,71.8*,30.0*,
O=C(CCl)Nc1ccc(C(=O)NCC2COc3ccccc3O2)cc1 (stereo not drawn),4.2,nt,nt,nt,nt,nt,nt,nt,
O=C1c2[nH]nc(-c3ccccc3)c2C(c2cccc(C(F)(F)F)c2)N1c1ccccc1 (stereo not drawn),2.2,nt,nt,nt,nt,nt,nt,nt,
CCOC(=O)[C@@]12CN(C(=O)OC(C)(C)C)CC=C1N(Cc1ccc(OC)cc1)C(=O)[C@H]2CC(=O)N1CCSCC1,-0.9,nt,nt,nt,nt,nt,nt,nt,
Cc1cc(C(=O)NCCC(C)C)c2ccccc2n1,-0.9,0.8,-3.1,-2.0,4.1,237.3,nt,nt,
CCOC(=O)[C@]12CCCCC/C=C\1N(Cc1ccc(OC)cc1)C(=O)[C@H]2CC(=O)NCC1CCCCC1,3.5,nt,nt,nt,nt,nt,nt,nt,
O=C(c1ccc(-c2cccc(Cl)c2)o1)N1CCN(c2ccc([N+](=O)[O-])cc2)CC1,3.9,0.6,-7.3,-0.8,1.5,212.8,nt,nt,
COc1ccc(S(=O)(=O)Nc2cc(C(C)C)c(O)cc2C)cc1,0.6,2.0,-2.2,0.4,-0.8,296.3,nt,nt,
